ChEMBL document CHEMBL2390935, “Synthesis and pharmacological properties of a new hydrophilic and orally bioavailable 5-HT4 antagonist” (Eur J Med Chem, 2013)

How the values were obtained:
[1] = target: Voltage-gated inwardly rectifying potassium channel KCNH2 (Homo sapiens, UniProt Q12809); assay: Inhibition of human ERG expressed in HEK293 cells by whole-cell patch-clamp technique; type: cell-based
Summary of the method: (§1)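 Whole-cell patch clamp on isolated hERG-expressing cells superfused with HB-PSS, one cell per coverslip, holding potential -80 mV. Peak tail current averaged over 5–10 pulses. Baseline taken before exposure; ascending concentrations applied to steady state without washout, at least 3 cells per concentration. Residual current corrected for time-matched vehicle rundown. IC50 from a Hill-type fit. Terfenadine 50 nM served as positive control.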

[2] = Oral bioavailability in Sprague-Dawley rat at 10 mg/kg by LC-MS/MS analysis; type: ADME, organism-based; details: in vivo
Summary of the method: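 Male Sprague-Dawley rats dosed 10 mg/kg p.o. and 1 mg/kg i.v. Plasma free acid measured by LC-MS/MS at timed samples up to 24 h. Non-compartmental AUC (trapezoidal, extrapolated to infinity). F = (AUC p.o./dose p.o.)/(AUC i.v./dose i.v.), expressed in %.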

[3] = Cmax in Sprague-Dawley rat at 10 mg/kg, po by LC-MS/MS analysis; type: ADME, organism-based; set-up: dose 10 mg/kg, route oral; details: in vivo
Summary of the method: (§2)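 Male Sprague-Dawley rats (n = 3 per compound, n = 2 for the medoxomil prodrug) given 10 mg/kg p.o., in 10% ethanol in water or in 2% β-cyclodextrin (1.0 mg/ml). Tail-vein and terminal blood taken to 24 h. Plasma acidified and acetonitrile-precipitated. Free acid quantified by UPLC-ESI MRM MS. Non-compartmental analysis for each animal, then averaged; AUC by linear trapezoidal rule extrapolated to infinity; Cmax and Tmax read directly; T1/2 from terminal slope.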

Rattus norvegicus [4] = assay: AUC in Sprague-Dawley rat at 10 mg/kg, po by LC-MS/MS analysis; type: ADME, organism-based, Plasma; set-up: dose 10 mg/kg, route oral; details: in vivo; summary of the method: as §2
[5] = Tmax in Sprague-Dawley rat at 10 mg/kg, po by LC-MS/MS analysis; type: ADME, organism-based; set-up: dose 10 mg/kg, route oral; details: in vivo; summary of the method: as §2
[6] = target: T1, 5-hydroxytryptamine receptor 4 (Homo sapiens, UniProt Q13639); assay: Displacement of [3H]GR113808 from human 5-HT4B receptor expressed in HEK293 cells after 1 hr by liquid scintillation counting analysis; type: cell-based
T1 sequence (Q13639 whole entry): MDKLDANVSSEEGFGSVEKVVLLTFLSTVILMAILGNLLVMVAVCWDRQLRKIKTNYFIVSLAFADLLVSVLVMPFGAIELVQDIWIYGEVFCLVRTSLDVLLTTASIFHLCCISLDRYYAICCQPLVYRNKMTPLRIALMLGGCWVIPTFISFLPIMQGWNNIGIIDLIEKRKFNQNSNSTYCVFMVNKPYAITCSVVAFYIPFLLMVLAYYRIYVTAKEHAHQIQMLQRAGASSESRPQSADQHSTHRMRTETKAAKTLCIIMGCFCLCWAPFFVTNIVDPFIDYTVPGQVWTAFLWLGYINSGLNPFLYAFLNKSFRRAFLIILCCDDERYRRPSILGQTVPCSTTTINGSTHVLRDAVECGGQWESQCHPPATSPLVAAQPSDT
Summary of the method: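 Competitive binding with 0.3 nM [3H]GR113808 on membranes from HEK293 cells stably expressing human 5-HT4(b).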

[7] = Elimination half life in Sprague-Dawley rat at 10 mg/kg, po by LC-MS/MS analysis; type: ADME, organism-based; set-up: dose 10 mg/kg, route oral; details: in vivo, read-out: beta t1/2; summary of the method: as §2
[8] = 1-octanol-PBS partition coefficient, log D of the compound at pH 7.4 by shake-flask method; type: physicochemical
[9] = Metabolic stability in human liver microsomes assessed as compound remaining at 2 uM after 60 mins by LC-MS analysis; type: ADME, Microsome; details: read-out: Stability
Summary of the method: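 Pooled human liver microsomes (30 donors) at 0.5 mg protein/ml, 2 µM substrate, 1% DMSO, 1 mM NADPH plus 1 mM UDPGA, 37 °C. Cofactor-free parallel incubations run. Samples taken at 0, 10, 30 and 60 min and quenched with ice-cold acetonitrile. Disappearance judged by LC-MS peak area against the 0 min sample without cofactors.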

hERG (KCNH2) = hERG (KCNH2) (Homo sapiens, UniProt Q12809); assay: Inhibition of human ERG expressed in HEK293 cells at 100 uM by whole-cell patch-clamp technique relative to control; type: cell-based; details: HEK293 cells expressing human ERG; summary of the method: as §1
Sequence of hERG (KCNH2) (Q12809 whole entry): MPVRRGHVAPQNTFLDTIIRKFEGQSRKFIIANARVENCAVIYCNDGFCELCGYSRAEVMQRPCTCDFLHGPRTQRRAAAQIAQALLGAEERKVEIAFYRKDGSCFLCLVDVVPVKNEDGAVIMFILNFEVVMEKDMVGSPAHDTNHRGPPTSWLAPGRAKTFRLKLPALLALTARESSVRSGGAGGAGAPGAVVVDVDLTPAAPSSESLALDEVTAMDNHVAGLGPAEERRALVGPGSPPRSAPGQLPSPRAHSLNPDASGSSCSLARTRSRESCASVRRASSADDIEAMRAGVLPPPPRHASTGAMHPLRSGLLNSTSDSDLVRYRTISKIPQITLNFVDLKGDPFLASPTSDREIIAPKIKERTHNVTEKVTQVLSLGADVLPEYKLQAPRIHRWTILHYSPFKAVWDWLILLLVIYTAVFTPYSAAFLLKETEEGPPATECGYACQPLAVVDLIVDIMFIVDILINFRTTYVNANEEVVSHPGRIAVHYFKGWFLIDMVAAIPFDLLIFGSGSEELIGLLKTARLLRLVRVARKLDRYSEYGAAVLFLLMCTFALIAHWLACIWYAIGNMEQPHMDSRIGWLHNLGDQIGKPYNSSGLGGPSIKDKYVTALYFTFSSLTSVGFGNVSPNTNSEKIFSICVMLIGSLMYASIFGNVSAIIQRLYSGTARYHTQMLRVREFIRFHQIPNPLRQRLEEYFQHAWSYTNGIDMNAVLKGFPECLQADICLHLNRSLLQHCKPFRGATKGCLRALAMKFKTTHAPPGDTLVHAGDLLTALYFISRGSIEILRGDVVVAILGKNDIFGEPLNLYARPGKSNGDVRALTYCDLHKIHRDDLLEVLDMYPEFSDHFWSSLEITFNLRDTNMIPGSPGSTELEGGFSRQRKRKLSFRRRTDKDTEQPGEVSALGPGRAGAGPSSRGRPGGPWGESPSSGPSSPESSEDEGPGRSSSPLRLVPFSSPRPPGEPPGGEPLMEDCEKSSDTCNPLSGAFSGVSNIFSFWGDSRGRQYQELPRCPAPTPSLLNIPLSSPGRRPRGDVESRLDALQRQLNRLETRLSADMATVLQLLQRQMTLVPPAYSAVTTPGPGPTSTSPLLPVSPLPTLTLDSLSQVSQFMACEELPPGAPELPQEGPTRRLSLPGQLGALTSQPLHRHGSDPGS

[10] = target: T1, 5-hydroxytryptamine receptor 4; assay: Antagonist activity at human 5-HT4B receptor expressed in HEK293 cells assessed as inhibition of 5-HT-stimulated adenylyl cyclase activity after 20 mins; type: functional, cell-based
Summary of the method: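 Membranes from HEK293 cells stably expressing human 5-HT4(b). Adenylyl cyclase activity stimulated by 1 µM 5-HT. Inhibition measured across a concentration range of test compound.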

Rattus norvegicus [11] = assay: AUC in Sprague-Dawley rat assessed as 2-[4-[[4-(3,4-dihydro-2H-[1,3]oxazino[3,2-a]indole-10-carbonyloxymethyl)-1-piperidinyl]methyl]phenyl]-2-methylpropanoic acid level at 10 mg/kg, po by LC-MS/MS analysis; type: ADME, organism-based, Plasma; set-up: dose 10 mg/kg, route oral; details: in vivo
Summary of the method: (§3)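 Male Sprague-Dawley rats, 10 mg/kg p.o. in 10% ethanol/water or 2% β-cyclodextrin (1.0 mg/ml), n = 2–3. Tail-vein and terminal cardiac blood taken under isoflurane at 5 min–24 h. Plasma acidified and acetonitrile-precipitated, then the free acid measured by LC-MS MRM (LOQ 0.5 ng/ml). Non-compartmental analysis per animal, averaged. T1/2 from the terminal log-linear regression; Cmax and Tmax read directly.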

Rattus norvegicus [12] = assay: Tmax in Sprague-Dawley rat assessed as 2-[4-[[4-(3,4-dihydro-2H-[1,3]oxazino[3,2-a]indole-10-carbonyloxymethyl)-1-piperidinyl]methyl]phenyl]-2-methylpropanoic acid level at 10 mg/kg, po by LC-MS/MS analysis; type: ADME, organism-based; set-up: dose 10 mg/kg, route oral; details: in vivo; summary of the method: as §3
Rattus norvegicus [13] = assay: Oral bioavailability in Sprague-Dawley rat assessed as 2-[4-[[4-(3,4-dihydro-2H-[1,3]oxazino[3,2-a]indole-10-carbonyloxymethyl)-1-piperidinyl]methyl]phenyl]-2-methylpropanoic acid level at 10 mg/kg by LC-MS/MS analysis; type: ADME, organism-based; details: in vivo
Summary of the method: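 Rats given 10 mg/kg orally and, for the free acid, 1 mg/kg i.v. Free-acid plasma levels measured by LC-MS at timed points. AUC by linear trapezoidal rule, extrapolated to infinity. F = (AUC p.o./dose p.o.)/(AUC i.v./dose i.v.), reported as %.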

Rattus norvegicus [14] = assay: Elimination half life in Sprague-Dawley rat assessed as 2-[4-[[4-(3,4-dihydro-2H-[1,3]oxazino[3,2-a]indole-10-carbonyloxymethyl)-1-piperidinyl]methyl]phenyl]-2-methylpropanoic acid level at 10 mg/kg, po by LC-MS/MS analysis; type: ADME, organism-based; set-up: dose 10 mg/kg, route oral; details: in vivo; summary of the method: as §3
Rattus norvegicus [15] = assay: Cmax in Sprague-Dawley rat assessed as 2-[4-[[4-(3,4-dihydro-2H-[1,3]oxazino[3,2-a]indole-10-carbonyloxymethyl)-1-piperidinyl]methyl]phenyl]-2-methylpropanoic acid level at 10 mg/kg, po by LC-MS/MS analysis; type: ADME, organism-based; set-up: dose 10 mg/kg, route oral; details: in vivo; summary of the method: as §3

Sequence of Voltage-gated inwardly rectifying potassium channel KCNH2 (Q12809 whole entry, the tested form may be a part): as the sequence (Q12809 whole entry) above

| SMILES | IC50 [1] | bioavailability [2] | Cmax [3] | AUC (Rattus norvegicus [4]) | Tmax [5] | Ki [6] | half-life [7] | logD [8] | remaining at 1 h, 2 µM [9] | inhibition at 100 µM (hERG (KCNH2)) | pKb [10] | AUC (Rattus norvegicus [11]) | Tmax (Rattus norvegicus [12]) | F (Rattus norvegicus [13]) | beta t1/2 (Rattus norvegicus [14]) | Cmax (Rattus norvegicus [15]) |
| --- | --- | --- | --- | --- | --- | --- | --- | --- | --- | --- | --- | --- | --- | --- | --- | --- |
| CC(C)(C(=O)O)c1ccc(CN2CCC(COC(=O)c3c4n(c5ccccc35)CCCO4)CC2)cc1 | 69000 nM | 3% | 130 ng/mL | 285 ng·h/mL | 0.2 h | 0.126 nM | 6.07 h | -1.2 | < 0.1% | 55.8% | 8.6 | – | – | – | – | – |
| CC(C)(C)c1ccc(CN2CCC(COC(=O)c3c4n(c5ccccc35)CCCO4)CC2)cc1 | – | 6% | 33 ng/mL | 533 ng·h/mL | 5.67 h | – | 26.8 h | 2.4 | – | – | – | 127 ng·h/mL | 1.33 h | 1% | 19.83 h | 13 ng/mL |
| Cc1oc(=O)oc1COC(=O)C(C)(C)c1ccc(CN2CCC(COC(=O)c3c4n(c5ccccc35)CCCO4)CC2)cc1 | – | – | – | – | – | – | – | 2.2 | – | – | – | 1206 ng·h/mL | 0.5 h | 16% | 1.2 h | 817 ng/mL |
| Cn1cc(C(=O)OCC2CCN(CCNS(C)(=O)=O)CC2)c2ccccc21 | – | – | – | – | – | 0.0398 nM | – | – | – | – | 8.7 | – | – | – | – | – |
| CCCCN1CCC(CNC(=O)c2c3n(c4ccccc24)CCCO3)CC1 [PIBOSEROD] | – | – | – | – | – | 0.1 nM | – | – | – | – | 9.1 | – | – | – | – | – |
